Assay results collected from several papers.
Protocols differ between the studies behind these lines. pIC50: −log10 of the molar value.
Cell line: MCF7
Observed: cell growth or viability

Cc1ccc2nc(-c3ccc(Cl)cc3Cl)[nH]c2c1  pIC50 (MTT; 48 h): 4.24
C#Cc1cccc(Nc2ncnc3cc(OCCOC)c(OCCOC)cc23)c1  pIC50 (MTT): 5.50
CSc1nc(N)n(-c2ccc(C(=O)O)cc2)n1  pIC50 (MTT): 4.48
O=C(N/N=C/c1cccn1CCN1CCCCC1)Nc1cc2c(Nc3ccc(F)c(Cl)c3)ncnc2cc1O[C@H]1CCOC1  pIC50 (MTT; 72 h): 5.62
Nc1ncnc2c1ncn2[C@@H]1O[C@H](CO)[C@@H](O)[C@H]1O  pIC50 (WST-1; 48 h): 4.32
COCO[C@H]1C[C@H]2OC(C)(C)OC[C@]23[C@@H]2[C@@H](CC[C@]3(O)C1)[C@@]1(OCOC)CC[C@H](CO)[C@@]1(C)C[C@H]2OCOC  pIC50 (resazurin; 72 h): < 4.00
CNc1nc2ccccc2n2c(-c3cccc(OC)c3)cnc12  pIC50 (neutral red; 96 h): 6.66
CN(C)CCCn1cccc1/C=N/NC(=O)Nc1cc2c(Nc3ccc(F)c(Cl)c3)ncnc2cc1O[C@H]1CCOC1  pIC50 (MTT; 72 h): 5.21
COc1cccc2c1C(=O)c1c(O)c3c(c(O)c1C2=O)C[C@@](O)(C(=O)CO)C[C@@H]3O[C@H]1C[C@H](N)[C@H](O)[C@H](C)O1  pIC50 (MTT; 48 h): 7.22
COc1ccnc(Nc2ccc3ncnc(Nc4cccc(C(F)(F)F)c4)c3c2)c1  pIC50 (MTT; 24 h): 5.23
COc1cccc(C(=O)O[C@@H]2CN3Cc4c(cc5c(c4OC)OCO5)[C@@]24C=C[C@H](OC)C[C@@H]34)c1  pIC50 (WST-1): < 5.00
CCOc1ccc(-c2nc3ccccc3[nH]2)cc1  pIC50 (MTT; 48 h): < 4.00
O=C(CCl)Nc1ccc2c(Nc3cccc(C(F)(F)F)c3)ncnc2c1  pIC50 (MTT; 24 h): 5.11
O=Cc1ccc(CO)o1  pIC50 (WST-1; 48 h): 4.34
O=C(NC(=S)N1CCCCC1)c1ccc2ccccc2c1  pIC50 (48 h): 5.14
CC(C)NCC(O)COc1ccccc1-c1ccccc1OCC(O)CNC(C)C (stereo not shown)  pIC50 (MTT; 72 h): < 4.12
CCOc1ccc(-c2nc3ccc(C)cc3[nH]2)cc1  pIC50 (MTT; 48 h): < 4.00
O=C(NC(=S)NCc1ccccc1)c1ccc2ccccc2c1  pIC50 (48 h): 5.30
Cc1ccc2c(Cl)cc(Cl)c(O)c2n1  pIC50 (MTT; 48 h): < 4.00
O=C(NC(=S)Nc1ccc([N+](=O)[O-])cc1)c1ccc2ccccc2c1  pIC50 (48 h): 5.11
FC(F)(F)c1cccc(Nc2ncnc3ccc(-c4ccc(CN5CCOCC5)cc4)cc23)c1  pIC50 (MTT; 24 h): 5.39
Cc1occc(=O)c1[O-].[Cl-].[W+4].c1cc[cH-]c1.c1cc[cH-]c1  pIC50 (MTT): 3.48
COc1cccc2c1C(=O)c1c(O)c3c(c(O)c1C2=O)C[C@@](O)(C(=O)CO)C[C@@H]3O[C@H]1C[C@H](N)[C@H](O)[C@H](C)O1  pIC50 (MTT): 4.71
O=C1Nc2c(C(F)(F)F)cccc2C1(c1ccc(OC(F)(F)F)cc1)c1c(F)cc(O)cc1F (stereo not shown)  pIC50 (resazurin; 24 h): 6.26
Oc1ncnc2cc(Nc3nc(-c4ccc(Br)cc4)cs3)ccc12  pIC50 (MTT): 5.31
CSc1ccc(-c2nc3ccccc3[nH]2)cc1  pIC50 (MTT; 48 h): 4.48
COc1cc2ncnc(Nc3ccc(F)c(Cl)c3)c2cc1NC(=O)N/N=C/c1cccn1CCN1CCOCC1  pIC50 (MTT; 72 h): 5.93
CC/C(=C(/c1ccc(OCCNC)cc1)c1ccc(B2OC(C)(C)C(C)(C)O2)cc1)c1ccccc1  pIC50 (5 days): 6.15
COc1cc2ncnc(Nc3ccc(F)c(Cl)c3)c2cc1NC(=O)N/N=C/CN(C)C  pIC50 (MTT; 72 h): 5.27
CC(C)Cc1ccc(-c2nn(-c3ccc(S(C)(=O)=O)cc3)cc2/C=N/N=c2\[nH]c(-c3ccc([N+](=O)[O-])cc3)cs2)cc1  pIC50 (MTT; 48 h): 5.55
Fc1cccc(Cl)c1-c1nc2ccccc2[nH]1  pIC50 (MTT; 48 h): < 4.00
Nc1nc(Oc2ccccc2)nn1-c1ccc(C(=O)O)cc1  pIC50 (MTT): 4.73
Oc1c(Br)cc(Br)c2cccnc12  pIC50 (MTT; 48 h): < 4.00
CS(=O)(=O)c1ccc(-n2cc(/C=N/N=c3\[nH]c(-c4ccc([N+](=O)[O-])cc4)cs3)c(-c3ccc(Br)cc3)n2)cc1  pIC50 (MTT; 48 h): 4.45
O=C(N/N=C/c1cccn1CCCN1CCCCC1)Nc1cc2c(Nc3ccc(F)c(Cl)c3)ncnc2cc1O[C@H]1CCOC1  pIC50 (MTT; 72 h): 5.88
Cc1ccc2nc(-c3ccc([N+](=O)[O-])cc3)n(Cc3ccccc3)c2c1  pIC50 (MTT): 5.10
CS(=O)(=O)c1nc(N)n(-c2ccc(C(=O)O)cc2)n1  pIC50 (MTT): 4.66
COc1cc2ncnc(Nc3ccc(F)c(Cl)c3)c2cc1NC(=O)N/N=C/c1cccn1CCCN1CCN(C)CC1  pIC50 (MTT; 72 h): 5.61
Clc1ccc(C[n+]2cn(CCc3ccccc3)c3ccccc32)cc1  pIC50 (MTT; 72 h): 4.89
Cc1ccc(S(=O)(=O)NN=Cc2cn(CCN3CCOCC3)c3ccccc23)cc1  pIC50 (MTT; 48 h): 4.21
Cc1ccc(-c2nn(-c3ccc(S(C)(=O)=O)cc3)cc2/C=N\N=c2/[nH]c(-c3ccc([N+](=O)[O-])cc3)cs2)cc1  pIC50 (MTT; 48 h): 4.44
O=C(Nc1nnnn1C1CCCCC1)c1ccc2ccccc2c1  pIC50 (48 h): 5.62
c1ccc2[nH]c(-c3ccc4c(c3)OCO4)nc2c1  pIC50 (MTT; 48 h): < 4.00
Cc1cc(C)n(-c2nc(Nc3ccc(Cl)cc3)nc(-n3nc(C)cc3C)n2)n1  pIC50 (MTT; 72 h): 5.64
COc1cc2ncnc(Nc3ccc(F)c(Cl)c3)c2cc1NC(=O)N/N=C/CN1CCN(C)CC1  pIC50 (MTT; 72 h): 5.06
Clc1ccccc1-c1nc2ccccc2[nH]1  pIC50 (MTT; 48 h): 4.16
